These results are taken from ChEMBL document CHEMBL1152630, “Synthesis and evaluation of benzo[b]thiophene derivatives as inhibitors of alkaline phosphatases” (Bioorg Med Chem, 2009).

Assay [1] deals with Intestinal-type alkaline phosphatase (Bos taurus) (UniProt P19111). The experiment in a line: Inhibition of bovine intestinal alkaline phosphatase assessed as residual enzyme activity at 0.1 mM in presence of 1% DMSO at pH 10.4 at 37 degC relative to untreated control. In outline: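 Screening in 25 mM piperazine, 25 mM glycylglycine, 5 mM MgCl2, 5 µM ZnCl2, pH 10.4, 37 °C. BIAP (0.1–0.3 µg/mL) preincubated 10 min with 0.1 mM compound (final DMSO 1% v/v), no substrate. Reaction started with 0.05 mM pNPP; read at 420 nm (ε 18.6 cm⁻¹ mM⁻¹). Activity given relative to inhibitor-free control; sample-to-sample error 5%.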
Intestinal-type alkaline phosphatase (Bos taurus), sequence (P19111 20-506 limits assumed): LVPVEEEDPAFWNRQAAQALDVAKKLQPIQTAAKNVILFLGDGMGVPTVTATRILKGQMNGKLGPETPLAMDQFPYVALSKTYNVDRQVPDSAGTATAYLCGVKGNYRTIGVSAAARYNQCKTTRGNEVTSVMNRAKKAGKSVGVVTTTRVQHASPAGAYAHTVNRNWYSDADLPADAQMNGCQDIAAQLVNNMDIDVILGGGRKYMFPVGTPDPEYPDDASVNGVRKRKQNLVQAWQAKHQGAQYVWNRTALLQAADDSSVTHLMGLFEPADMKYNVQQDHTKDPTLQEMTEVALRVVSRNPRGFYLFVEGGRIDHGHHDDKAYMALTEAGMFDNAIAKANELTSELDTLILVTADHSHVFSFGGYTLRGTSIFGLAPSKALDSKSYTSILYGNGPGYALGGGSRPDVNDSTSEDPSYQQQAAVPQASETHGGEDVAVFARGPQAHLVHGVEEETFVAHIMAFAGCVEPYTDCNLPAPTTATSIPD

For assay [2], the species on record is Sus scrofa. The experiment in a line: Inhibition of porcine kidney tissue non-specific alkaline phosphatase assessed as residual enzyme activity at 0.4 mM in presence of 4% DMSO at pH 10.4 at 37 degC relative to untreated control.

Molecules are shown by their SMILES.

`CN(C)c1cccc(-c2sc3ccccc3c2CN)c1`: the Activity in assay [1] came to 134%; in assay [2], 84%.

On to `O=Cc1csc2ccccc12`, for which the results for the Activity in assay [1] and in assay [2] were 120% and 85%, respectively.

For `O=Cc1c(-c2ccccc2[N+](=O)[O-])sc2ccccc12`, the Activity came out at 116% in assay [1] and 78% in assay [2].

Turning to `COc1ccc(-c2sc3ccccc3c2C(=O)c2ccccc2)c([N+](=O)[O-])c1`, the Activity came to 114% in assay [1] and 97% in assay [2].

Turning to `COc1cc(-c2sc3ccccc3c2C#N)cc(OC)c1OC`, the Activity in assay [1] came out at 88%; in assay [2] it was 91%.

Turning to `COc1ccc(-c2sc3ccccc3c2C#N)cc1`, the Activity in assay [1] came to 94%.

Regarding `O=Cc1c(-c2cnc3ccccc3c2)sc2ccccc12`, the Activity in assay [1] was 110%.

On to `COc1ccc(-c2sc3ccccc3c2CN)c(OC)c1OC`, for which the Activity in assay [1] was determined as 142%; in assay [2], 94%.

As to `N#Cc1c(-c2ccc(C(F)(F)F)cc2)sc2ccccc12`, the figures for the Activity in assay [1] and in assay [2] were 96% and 97%, respectively.

Consider `COc1cccc(C(=O)c2c(-c3ccccc3[N+](=O)[O-])sc3ccccc23)c1`, for which the Activity in assay [1] worked out at 98%; in assay [2] it was 96%.

In the case of `COc1c(-c2ccccc2C#N)sc2ccccc12`, the values for the Activity in assay [1] and in assay [2] were 57% and 79%, respectively.

As to `COc1cccc(-c2sc3ccccc3c2C#N)c1`, the Activity in assay [1] came to 97%.

On to `N#Cc1c(-c2cccnc2)sc2ccccc12`, for which the Activity in assay [1] was determined as 106%.

Take `COc1ccc(-c2sc3ccccc3c2C(=O)c2cc(OC)c(OC)c(OC)c2)c([N+](=O)[O-])c1`: the figures for the Activity in assay [1] and in assay [2] were 124% and 92%, respectively.

`COc1ccc(-c2cc3ccccc3s2)c([N+](=O)[O-])c1`: the Activity in assay [1] came out at 99%; in assay [2] it was 96%.

On to `O=Cc1c(-c2ccccc2Cl)sc2ccccc12`, for which the Activity in assay [1] is 63%; in assay [2] it was 97%.

As to `c1ccc2c(N3CCOCC3)csc2c1`, the Activity was 108% in assay [1] and 99% in assay [2].

In the case of `N#Cc1c(-c2cccc(Cl)c2)sc2ccccc12`, in assay [1], the Activity came out at 115%.

For the compound `Clc1cccc(-c2cc3ccccc3s2)c1`, the figures for the Activity in assay [1] and in assay [2] were 95% and 96%, respectively.

Turning to `COc1ccc(Oc2c[s+]([O-])c3ccccc23)cc1` (configuration not stated), the values for the Activity in assay [1] and in assay [2] were 107% and 100%, respectively.

In the case of `COc1ccc(-c2sc3ccccc3c2C=O)cc1`, the Activity in assay [1] amounted to 37%; in assay [2] it was 99%.

Regarding `N#Cc1c(-c2ccc(Cl)cc2)sc2ccccc12`, in assay [1], the Activity was found to be 69%.

`N#Cc1cc2ccccc2s1`: the Activity is 103% in assay [1] and 105% in assay [2].

With `Clc1ccc(Oc2csc3ccccc23)cc1`, the Activity in assay [1] is 107%; in assay [2], 94%.

For `CN(C)c1ccc(-c2sc3ccccc3c2C#N)cc1`, the Activity stood at 82% in assay [1] and 83% in assay [2].

`Nc1ccccc1-c1cc2ccccc2s1`: the figures for the Activity in assay [1] and in assay [2] were 93% and 70%, respectively.

As for `COc1ccc(-c2sc3ccccc3c2N2CCCCC2)cc1`, the Activity in assay [1] came out at 106%; in assay [2], 91%.

With `c1ccc2c(N3CCCCC3)csc2c1`, the values for the Activity in assay [1] and in assay [2] were 92% and 80%, respectively.

Consider `O=Cc1ccc(Oc2csc3ccccc23)cc1`, for which the Activity in assay [1] stood at 9%.

With `COc1ccc(C(=O)c2csc3ccccc23)cc1`, the Activity in assay [1] worked out at 40%; in assay [2], 96%.

For `[O-][s+]1cc(N2CCCCC2)c2ccccc21` (configuration not stated), the Activity in assay [1] worked out at 110%; in assay [2], 101%.

Regarding `FC(F)(F)COc1sc2ccccc2c1-c1cccnc1`, the Activity in assay [1] was 102%; in assay [2], 97%.

As for `N#Cc1ccccc1-c1sc2ccccc2c1Oc1ccc(Cl)cc1`, the Activity in assay [1] is 101%; in assay [2], 79%.

Consider `N#Cc1ccc(Oc2c[s+]([O-])c3ccccc23)cc1` (configuration not stated), for which the Activity is 106% in assay [1] and 67% in assay [2].

For the compound `c1ccc(Oc2c(-c3ccccc3)sc3ccccc23)cc1`, the Activity in assay [1] was determined as 104%; in assay [2], 91%.

Take `Cc1ccc(-c2cc3ccccc3s2)c(N)c1`: the results for the Activity in assay [1] and in assay [2] were 107% and 93%, respectively.

Consider `Cc1ccc(-c2cc3ccccc3s2)c([N+](=O)[O-])c1`, for which the Activity amounted to 127% in assay [1] and 97% in assay [2].

As for `COc1ccc(-c2sc3ccccc3c2C(=O)c2cc(OC)c(O)c(OC)c2)c([N+](=O)[O-])c1`, the Activity in assay [1] amounted to 125%; in assay [2], 95%.

For the compound `N#Cc1ccccc1-c1c(OCC(F)(F)F)sc2ccccc12`, the Activity in assay [1] was determined as 101%; in assay [2] it was 87%.

For `COc1c(-c2ccc3ccccc3c2)sc2ccccc12`, in assay [1], the Activity came out at 102%.

With `COc1ccc(C(=O)c2c(-c3ccc(OC)cc3)sc3ccccc23)cc1`, the figures for the Activity in assay [1] and in assay [2] were 70% and 108%, respectively.

With `COc1ccc(Oc2csc3ccccc23)cc1`, the Activity in assay [1] was 96%; in assay [2] it was 82%.

As to `COc1c(-c2ccccc2)sc2ccccc12`, the figures for the Activity in assay [1] and in assay [2] were 80% and 87%, respectively.

Consider `CN1CCN(c2c[s+]([O-])c3ccccc23)CC1` (configuration not stated), for which the Activity in assay [1] was determined as 102%; in assay [2], 95%.

As to `[O-][s+]1cc(Br)c2ccccc21` (configuration not stated), the Activity in assay [1] stood at 105%; in assay [2], 100%.

Take `COc1cc(Oc2csc3ccccc23)cc(OC)c1OC`: the Activity in assay [1] was determined as 129%; in assay [2], 101%.

Regarding `COc1cccc(C(=O)c2c(-c3ccc(OC)cc3[N+](=O)[O-])sc3ccccc23)c1`, the Activity was 116% in assay [1] and 100% in assay [2].

Turning to `[O-][s+]1cc(Oc2ccc(F)cc2)c2ccccc21` (configuration not stated), the figures for the Activity in assay [1] and in assay [2] were 109% and 79%, respectively.

Consider `COc1ccc(-c2sc3ccccc3c2OC)cc1`, for which the Activity worked out at 78% in assay [1] and 97% in assay [2].

Consider `CN1CCN(c2csc3ccccc23)CC1`, for which the values for the Activity in assay [1] and in assay [2] were 107% and 97%, respectively.

For `N#Cc1csc2ccccc12`, the Activity in assay [1] and in assay [2] was 92% throughout.

With `FC(F)(F)Cc1c(-c2cccnc2)sc2ccccc12`, the results for the Activity in assay [1] and in assay [2] were 122% and 84%, respectively.

Consider `N#Cc1c(-c2ccccn2)sc2ccccc12`, for which the Activity in assay [1] came out at 94%.

On to `N#Cc1sc2ccccc2c1-c1ccc(C(F)(F)F)cc1`, for which the Activity in assay [1] stood at 115%.

On to `N#Cc1sc2ccccc2c1-c1cccnc1`, for which, in assay [1], the Activity came out at 120%.

Consider `COC(=O)/C(=C\c1c(-c2ccc(C#N)cc2)sc2ccccc12)NCc1ccccc1`, for which, in assay [1], the Activity was 108%.

Take `O=Cc1c(-c2ccc(Cl)cc2)sc2ccccc12`: the Activity in assay [1] came out at 9%.

In the case of `N#Cc1ccccc1-c1sc2ccccc2c1C#N`, the Activity in assay [1] turned out to be 90%.

Take `N#Cc1c(-c2ccccc2)sc2ccccc12`: the Activity in assay [1] came to 76%.

As to `COC(=O)C(Cc1c(-c2ccc(C(F)(F)F)cc2)sc2ccccc12)NCc1ccccc1` (configuration not stated), in assay [1], the Activity was determined as 63%.

For the compound `N#Cc1c(-c2cnc3ccccc3c2)sc2ccccc12`, the Activity in assay [1] worked out at 95%.

In the case of `COc1ccc(-c2csc3ccccc23)cc1`, the Activity in assay [1] turned out to be 100%.

Consider `COC(=O)C(Cc1c(-c2ccc(C#N)cc2)sc2ccccc12)NCc1ccccc1` (configuration not stated), for which, in assay [1], the Activity was 115%.
